We go through 15 molecules from ChEMBL document CHEMBL1649420, “Identifying chelators for metalloprotein inhibitors using a fragment-based approach” (J Med Chem, 2011).

Assay [1] concerns the target T1, 72 kDa type IV collagenase (Homo sapiens, UniProt P08253). Briefly: Inhibition of human recombinant MMP2 after 30 mins. A digest of the protocol:
(§1)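 Enzyme (1.16 U) preincubated 30 min at 37 °C with fragment in 50 mM HEPES, 10 mM CaCl2, 0.05% Brij-35, pH 7.5. Fluorogenic Mca peptide substrate (4 μM final) then added. Rate of fluorescence increase compared with no-inhibitor control (100%). Single-point 25 μM final for the 8-hydroxyquinoline sublibrary. IC50 fitted to dose-response curves from serial dilutions of DMSO stocks.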
Target sequence in this assay (P08253 whole entry, the tested form may be a part): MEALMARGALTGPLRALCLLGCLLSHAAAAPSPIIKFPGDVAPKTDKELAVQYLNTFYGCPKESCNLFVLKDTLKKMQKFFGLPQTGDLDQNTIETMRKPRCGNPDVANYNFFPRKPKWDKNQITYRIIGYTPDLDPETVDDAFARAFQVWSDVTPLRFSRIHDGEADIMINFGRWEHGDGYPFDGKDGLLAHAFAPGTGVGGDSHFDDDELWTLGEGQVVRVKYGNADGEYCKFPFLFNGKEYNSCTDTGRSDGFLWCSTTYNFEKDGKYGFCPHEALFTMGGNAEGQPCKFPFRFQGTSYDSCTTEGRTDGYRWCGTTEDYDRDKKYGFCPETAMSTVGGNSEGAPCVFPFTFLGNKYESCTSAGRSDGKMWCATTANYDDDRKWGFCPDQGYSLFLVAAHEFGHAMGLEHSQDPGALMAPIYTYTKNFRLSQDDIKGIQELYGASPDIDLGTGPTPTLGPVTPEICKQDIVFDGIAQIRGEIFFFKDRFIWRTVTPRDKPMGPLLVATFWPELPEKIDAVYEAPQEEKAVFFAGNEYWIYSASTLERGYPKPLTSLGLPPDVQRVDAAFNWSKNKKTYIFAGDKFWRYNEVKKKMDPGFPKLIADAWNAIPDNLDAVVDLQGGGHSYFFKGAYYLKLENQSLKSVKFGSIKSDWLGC

Assay [2] concerns the target T1, 72 kDa type IV collagenase. Briefly: Inhibition of human recombinant MMP2 at 25 uM after 30 mins. A digest of the protocol:
as §1
Target sequence in this assay (P08253 110-660 limits assumed): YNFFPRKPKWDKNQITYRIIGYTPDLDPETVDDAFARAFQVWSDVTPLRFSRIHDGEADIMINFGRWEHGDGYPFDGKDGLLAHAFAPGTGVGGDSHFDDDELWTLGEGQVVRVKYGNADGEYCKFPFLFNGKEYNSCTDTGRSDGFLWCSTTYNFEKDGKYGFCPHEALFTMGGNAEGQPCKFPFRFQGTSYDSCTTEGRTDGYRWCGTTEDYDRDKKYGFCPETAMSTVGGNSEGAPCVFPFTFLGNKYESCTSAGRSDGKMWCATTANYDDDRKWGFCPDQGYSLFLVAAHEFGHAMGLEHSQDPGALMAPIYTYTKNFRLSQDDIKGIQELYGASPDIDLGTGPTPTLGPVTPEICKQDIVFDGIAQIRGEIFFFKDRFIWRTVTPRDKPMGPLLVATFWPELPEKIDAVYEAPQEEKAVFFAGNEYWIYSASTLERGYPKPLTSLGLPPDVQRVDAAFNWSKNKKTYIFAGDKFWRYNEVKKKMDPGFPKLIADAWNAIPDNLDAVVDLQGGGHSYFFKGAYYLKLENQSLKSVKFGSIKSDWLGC

Assay [3] deals with T2, Lethal factor (Bacillus anthracis) (UniProt P15917).
T2 sequence (whole entry): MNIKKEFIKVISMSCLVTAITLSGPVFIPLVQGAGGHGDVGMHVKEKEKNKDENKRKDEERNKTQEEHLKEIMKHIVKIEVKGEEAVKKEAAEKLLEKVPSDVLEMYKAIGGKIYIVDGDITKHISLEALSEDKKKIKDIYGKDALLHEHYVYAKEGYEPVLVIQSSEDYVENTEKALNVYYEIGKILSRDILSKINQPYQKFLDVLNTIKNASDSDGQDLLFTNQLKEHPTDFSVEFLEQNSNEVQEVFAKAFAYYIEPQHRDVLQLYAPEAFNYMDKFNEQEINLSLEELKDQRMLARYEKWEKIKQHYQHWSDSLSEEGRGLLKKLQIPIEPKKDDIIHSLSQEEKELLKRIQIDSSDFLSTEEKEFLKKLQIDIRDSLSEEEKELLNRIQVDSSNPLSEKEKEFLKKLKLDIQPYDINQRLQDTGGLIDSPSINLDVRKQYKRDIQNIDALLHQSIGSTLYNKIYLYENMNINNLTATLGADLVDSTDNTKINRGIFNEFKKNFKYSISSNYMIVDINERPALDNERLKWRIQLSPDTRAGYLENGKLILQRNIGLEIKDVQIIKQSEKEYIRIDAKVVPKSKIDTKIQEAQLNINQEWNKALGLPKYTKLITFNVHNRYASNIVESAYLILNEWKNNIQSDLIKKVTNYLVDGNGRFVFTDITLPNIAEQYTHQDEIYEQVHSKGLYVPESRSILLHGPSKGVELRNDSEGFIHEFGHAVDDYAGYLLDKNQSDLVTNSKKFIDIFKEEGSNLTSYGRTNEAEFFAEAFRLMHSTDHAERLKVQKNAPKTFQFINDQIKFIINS
To be noted: at 1 mM.

Assay [4] deals with T3, Tyrosinase (Agaricus bisporus) (UniProt O42713).
T3 sequence (whole entry): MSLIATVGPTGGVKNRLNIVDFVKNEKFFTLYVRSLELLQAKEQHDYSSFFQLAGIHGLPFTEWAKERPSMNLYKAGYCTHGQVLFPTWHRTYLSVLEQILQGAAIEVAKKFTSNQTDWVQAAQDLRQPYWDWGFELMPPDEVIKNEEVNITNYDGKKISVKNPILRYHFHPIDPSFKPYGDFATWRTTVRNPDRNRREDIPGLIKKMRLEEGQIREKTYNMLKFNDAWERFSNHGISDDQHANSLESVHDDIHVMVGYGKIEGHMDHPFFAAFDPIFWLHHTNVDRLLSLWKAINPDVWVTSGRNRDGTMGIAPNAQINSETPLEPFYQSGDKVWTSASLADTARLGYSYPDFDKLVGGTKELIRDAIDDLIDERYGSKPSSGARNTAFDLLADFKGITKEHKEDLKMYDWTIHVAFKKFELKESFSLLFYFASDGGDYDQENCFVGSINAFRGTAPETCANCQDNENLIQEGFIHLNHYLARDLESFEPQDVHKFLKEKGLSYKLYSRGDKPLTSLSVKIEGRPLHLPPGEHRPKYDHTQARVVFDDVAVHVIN
To be noted: at 1 mM.

Assay [5] addresses Stromelysin-1 (Homo sapiens) (UniProt P08254). To be noted: at 1 mM.
In assay [6] the target is T1, 72 kDa type IV collagenase. To be noted: at 1 mM.
Target sequence in this assay (P08253 110-660 limits assumed): as the sequence (P08253 110-660 limits assumed) above
The target of assay [7] is T4, Interstitial collagenase (Homo sapiens) (UniProt P03956).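 Note: recombinant human enzyme, with inhibition measured after 30 min.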
T4 sequence (whole entry): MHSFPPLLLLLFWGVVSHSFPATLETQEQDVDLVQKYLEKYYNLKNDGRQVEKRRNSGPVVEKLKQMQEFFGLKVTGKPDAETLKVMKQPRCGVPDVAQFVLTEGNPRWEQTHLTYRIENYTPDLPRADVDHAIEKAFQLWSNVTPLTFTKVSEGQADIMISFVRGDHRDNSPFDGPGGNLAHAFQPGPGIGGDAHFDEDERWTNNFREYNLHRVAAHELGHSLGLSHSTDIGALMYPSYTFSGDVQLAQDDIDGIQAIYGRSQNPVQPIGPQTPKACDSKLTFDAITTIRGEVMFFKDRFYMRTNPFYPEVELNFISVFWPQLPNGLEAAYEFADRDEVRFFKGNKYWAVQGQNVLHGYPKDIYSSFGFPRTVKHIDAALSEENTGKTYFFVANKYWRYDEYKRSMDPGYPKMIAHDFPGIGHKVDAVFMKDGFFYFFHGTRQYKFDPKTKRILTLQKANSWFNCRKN
The following applies: at 1 mM.

The target of assay [8] is Neutrophil collagenase (Homo sapiens) (UniProt P22894). To be noted: at 1 mM.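 Note: recombinant human MMP8 enzyme, percent inhibition read after 30 min.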
Assay [9] addresses T5, Nitric oxide synthase, inducible (Mus musculus) (UniProt P29477).
T5 sequence (whole entry): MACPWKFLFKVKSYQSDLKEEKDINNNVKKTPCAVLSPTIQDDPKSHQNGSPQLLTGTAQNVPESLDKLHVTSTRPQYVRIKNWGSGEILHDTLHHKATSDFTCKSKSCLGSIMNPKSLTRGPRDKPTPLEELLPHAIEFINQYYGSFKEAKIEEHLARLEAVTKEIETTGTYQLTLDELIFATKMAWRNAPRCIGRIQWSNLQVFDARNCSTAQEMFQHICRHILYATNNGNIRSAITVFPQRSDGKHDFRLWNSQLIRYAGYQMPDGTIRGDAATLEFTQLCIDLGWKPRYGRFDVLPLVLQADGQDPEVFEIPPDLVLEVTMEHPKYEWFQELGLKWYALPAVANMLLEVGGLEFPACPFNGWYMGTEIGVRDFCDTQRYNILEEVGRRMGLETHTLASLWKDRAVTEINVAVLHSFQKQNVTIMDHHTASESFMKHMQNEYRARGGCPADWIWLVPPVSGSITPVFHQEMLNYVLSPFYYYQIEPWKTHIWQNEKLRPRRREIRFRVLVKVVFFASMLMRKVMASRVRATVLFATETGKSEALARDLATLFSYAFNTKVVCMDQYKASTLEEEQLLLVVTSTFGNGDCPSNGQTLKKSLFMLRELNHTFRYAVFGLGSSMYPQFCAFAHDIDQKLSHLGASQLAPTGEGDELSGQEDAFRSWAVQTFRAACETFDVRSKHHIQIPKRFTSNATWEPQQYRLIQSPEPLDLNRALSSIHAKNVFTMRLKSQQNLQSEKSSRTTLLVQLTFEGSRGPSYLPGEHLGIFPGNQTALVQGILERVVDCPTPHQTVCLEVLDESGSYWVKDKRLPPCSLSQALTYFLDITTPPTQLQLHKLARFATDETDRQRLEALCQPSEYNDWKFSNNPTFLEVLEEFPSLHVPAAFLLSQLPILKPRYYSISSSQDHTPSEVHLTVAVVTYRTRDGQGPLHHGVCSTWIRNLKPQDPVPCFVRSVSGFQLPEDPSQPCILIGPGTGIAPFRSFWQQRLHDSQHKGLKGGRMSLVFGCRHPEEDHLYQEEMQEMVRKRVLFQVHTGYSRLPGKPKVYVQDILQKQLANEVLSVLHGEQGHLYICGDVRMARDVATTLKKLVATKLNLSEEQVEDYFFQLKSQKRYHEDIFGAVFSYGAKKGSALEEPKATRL
To be noted: at 1 mM.

Assay [10] has as its target T6, Polyunsaturated fatty acid 5-lipoxygenase (Homo sapiens) (UniProt P09917).
T6 sequence (whole entry): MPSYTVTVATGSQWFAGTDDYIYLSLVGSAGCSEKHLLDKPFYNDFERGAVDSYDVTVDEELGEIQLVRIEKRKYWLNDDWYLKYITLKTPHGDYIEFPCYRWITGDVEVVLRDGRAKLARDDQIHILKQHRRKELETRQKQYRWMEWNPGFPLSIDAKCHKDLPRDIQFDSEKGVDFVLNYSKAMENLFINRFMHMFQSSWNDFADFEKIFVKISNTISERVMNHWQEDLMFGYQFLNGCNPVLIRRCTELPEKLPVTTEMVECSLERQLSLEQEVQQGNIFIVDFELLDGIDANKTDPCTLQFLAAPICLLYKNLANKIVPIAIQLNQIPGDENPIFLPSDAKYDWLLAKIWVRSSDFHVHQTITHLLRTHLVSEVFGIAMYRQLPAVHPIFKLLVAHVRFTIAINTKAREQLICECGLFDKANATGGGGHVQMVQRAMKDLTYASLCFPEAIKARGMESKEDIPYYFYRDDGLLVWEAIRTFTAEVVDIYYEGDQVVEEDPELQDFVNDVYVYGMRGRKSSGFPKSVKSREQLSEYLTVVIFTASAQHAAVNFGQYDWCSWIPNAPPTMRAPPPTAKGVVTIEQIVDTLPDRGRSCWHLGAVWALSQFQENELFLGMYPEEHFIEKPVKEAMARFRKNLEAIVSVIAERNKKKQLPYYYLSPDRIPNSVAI
Briefly: Inhibition of human recombinant 5-lipoxygenase at 1 mM after 10 mins by fluorescence assay.

Assay [11] deals with T7, Polyunsaturated fatty acid 5-lipoxygenase (Homo sapiens, UniProt P09917).
T7 sequence (P09917 whole entry): T6 sequence (whole entry)
Briefly: Inhibition of human recombinant 5-lipoxygenase after 10 mins by fluorescence assay.

The target of assay [12] is Matrix metalloproteinase-9 (Homo sapiens) (UniProt P14780). The following applies: at 1 mM.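 Note: recombinant human MMP9, activity read after 30 min.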
The next assay concerns the target T8, Tyrosinase (Agaricus bisporus, UniProt O42713).
T8 sequence (O42713 whole entry): T3 sequence (whole entry)
As to the kind of experiment: Inhibition of mushroom tyrosinase after 10 mins.

Matrix metalloproteinase-9 (Homo sapiens), sequence (P14780 whole entry): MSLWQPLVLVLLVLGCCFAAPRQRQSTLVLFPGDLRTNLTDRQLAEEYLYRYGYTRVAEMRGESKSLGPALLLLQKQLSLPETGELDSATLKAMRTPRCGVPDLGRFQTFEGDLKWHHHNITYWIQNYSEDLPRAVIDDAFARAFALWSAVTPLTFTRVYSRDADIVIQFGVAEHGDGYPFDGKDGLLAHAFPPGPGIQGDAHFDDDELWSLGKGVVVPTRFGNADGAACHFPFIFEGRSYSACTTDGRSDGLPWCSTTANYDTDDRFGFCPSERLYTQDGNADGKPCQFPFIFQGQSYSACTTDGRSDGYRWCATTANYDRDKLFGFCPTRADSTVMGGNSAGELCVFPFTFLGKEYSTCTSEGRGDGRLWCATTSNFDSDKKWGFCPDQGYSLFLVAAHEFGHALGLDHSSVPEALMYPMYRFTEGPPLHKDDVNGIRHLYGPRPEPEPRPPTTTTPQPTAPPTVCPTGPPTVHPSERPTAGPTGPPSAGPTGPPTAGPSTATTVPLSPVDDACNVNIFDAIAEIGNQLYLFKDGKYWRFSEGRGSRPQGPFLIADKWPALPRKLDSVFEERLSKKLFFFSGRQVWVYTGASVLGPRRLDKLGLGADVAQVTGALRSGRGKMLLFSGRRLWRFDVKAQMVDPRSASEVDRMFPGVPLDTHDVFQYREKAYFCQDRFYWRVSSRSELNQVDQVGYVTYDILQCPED
Neutrophil collagenase (Homo sapiens), sequence (P22894 101-467 limits assumed): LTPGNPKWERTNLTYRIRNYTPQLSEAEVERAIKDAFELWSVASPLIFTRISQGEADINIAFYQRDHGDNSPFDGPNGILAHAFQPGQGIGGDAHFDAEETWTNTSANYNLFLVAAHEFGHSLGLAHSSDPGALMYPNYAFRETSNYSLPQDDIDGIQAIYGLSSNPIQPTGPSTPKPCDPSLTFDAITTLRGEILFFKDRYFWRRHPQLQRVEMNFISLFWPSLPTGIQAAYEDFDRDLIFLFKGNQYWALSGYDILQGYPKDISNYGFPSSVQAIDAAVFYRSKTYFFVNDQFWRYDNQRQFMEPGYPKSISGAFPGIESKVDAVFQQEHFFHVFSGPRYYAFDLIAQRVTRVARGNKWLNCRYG
Stromelysin-1 (Homo sapiens), sequence (P08254 100-477 limits assumed): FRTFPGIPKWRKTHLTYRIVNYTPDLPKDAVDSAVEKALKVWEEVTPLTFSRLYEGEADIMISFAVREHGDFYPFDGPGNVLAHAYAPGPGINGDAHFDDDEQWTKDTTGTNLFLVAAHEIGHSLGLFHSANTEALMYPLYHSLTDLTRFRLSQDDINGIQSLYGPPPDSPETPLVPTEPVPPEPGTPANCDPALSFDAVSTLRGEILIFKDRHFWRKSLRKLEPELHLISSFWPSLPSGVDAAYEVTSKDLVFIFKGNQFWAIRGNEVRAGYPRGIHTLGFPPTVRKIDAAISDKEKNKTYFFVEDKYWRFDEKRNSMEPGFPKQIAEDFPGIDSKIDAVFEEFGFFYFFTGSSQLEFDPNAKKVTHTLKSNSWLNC

With `O=S(=O)(Nc1ccc(O)c2ncccc12)c1ccc(F)cc1`, the IC50 in [1] was 7.2 µM. Moreover, the inhibition in assay [2] was over 65%.
Consider `CC(=O)NO` [ACETOHYDROXAMIC ACID], for which the inhibition in assay [3] was 25%; in assay [4] it was -2%; in assay [5] it was 5%; in [6], 4%; in assay [7], 10%; in [8], 5%. Further, the inhibition in assay [9] worked out at 4%. The half-maximal inhibitory concentration (IC50) in assay [1] was determined as 15000 µM.
Consider `O=S(=O)(Nc1ccc(O)c2ncccc12)c1cccs1`, for which, in [1], the IC50 worked out at 8.4 µM. For the same molecule, the inhibition in assay [2] is over 65%.
As for `O=S(=O)(Nc1ccc2cccnc2c1O)c1cccs1`, the IC50 in assay [1] came to 4.3 µM. In assay [2], the inhibition is over 65%.
Regarding `Cc1occc(=S)c1O`, the inhibition in assay [3] worked out at 96%; in [10] it was 91%; in [4] it was 102%; in assay [5], 98%; in assay [6] it was 100%; in assay [7], 98%. In addition, the inhibition in [12] is 100%; in [8], 101%. Also, the IC50 in assay [11] was 11 µM; against Tyrosinase, 3.8 µM.
On Tyrosinase, `O=C(O)c1cccc(=O)[nH]1` returned an IC50 of 159 µM.
As for `O=S(=O)(Nc1ccc(O)c2ncccc12)c1ccc(-c2ccccc2)cc1`, the IC50 in assay [1] came to 10.8 µM. For the same molecule, the inhibition in [2] is over 65%.
For the molecule `O=S(=O)(Nc1ccc2cccnc2c1O)c1ccccc1`, the IC50 in [1] was 5.6 µM. Besides, the inhibition in [2] is over 65%.
As for `Oc1cccc2cccnc12` [OXYQUINOLINE], the inhibition was 56% in assay [3]; 61% in assay [10]; 83% in [5]; 94% in assay [6]; 77% in assay [7]; 78% in assay [12]. Moreover, the figures for the inhibition in assay [8] and in assay [9] were 92% and 8%, respectively. For the same molecule, the half-maximal inhibitory concentration (IC50) in assay [1] was determined as 130 µM.
On to `O=S(=O)(Nc1ccc(O)c2ncccc12)c1ccccc1`, for which the IC50 in assay [1] was found to be 8.8 µM. For the same molecule, the inhibition in [2] is over 65%.
For `O=S(=O)(Nc1ccc2cccnc2c1O)c1ccc(F)cc1`, in that order: 3 µM and over 65%.
Regarding `O=c1[nH]ccc(=S)[nH]1`, the IC50 in assay [1] was determined as 121 µM.
Take `O=S(=O)(Nc1ccc2cccnc2c1O)c1ccc(-c2ccccc2)cc1`: the 50% inhibitory concentration (IC50) in [1] was 3.9 µM. Moreover, the inhibition in assay [2] was over 65%.
Regarding `Nc1cccc(C(=O)O)c1O`, the inhibition in assay [3] is 90%; in assay [10], 72%; in assay [5], 72%; in [6], 70%; in assay [7], 69%; in assay [12] it was 59%. Further, the results for the inhibition in assay [8] and in assay [9] were 67% and 18%, respectively. The IC50 in [1] is 389 µM.
As for `O=C(O)c1cc(O)ccc1O` [GENTISIC ACID], the inhibition is 86% in assay [10]; 96% in assay [4]; -3% in [5]; 0% in assay [6]; 13% in assay [7]; 40% in assay [12]. The inhibition came out at 1% in assay [8] and 24% in [9]. The half-maximal inhibitory concentration (IC50) in assay [11] is 75 µM.

The term IC50 denotes the concentration that gives 50% inhibition. As usually defined, the inhibition is the change of the read-out against control, counted positive when it falls.
